Activity calls are given as the source filed them.
How the values were obtained:
[1] = test system: PBMC; assay: Synergistic potentiation of LPS-induced cytotoxicity of human PBMCs against human K562 cells assessed as increase in dead cells level at 1 uM incubated for 18 hrs before addition of K562 cells by CFSE/Sytox Blue staining based flow cytometry relative to control
[2] = test system: PBMC; assay: Synergistic potentiation of IFN-gamma-induced cytotoxicity of human PBMCs against human K562 cells assessed as increase in dead cells level at 1 uM incubated for 18 hrs before addition of K562 cells by CFSE/Sytox Blue staining based flow cytometry relative to control
[3] = biological target: Nucleotide-binding oligomerization domain-containing protein 2 (Homo sapiens) (UniProt Q9HC29); assay: Agonist activity at NOD2 in human PBMC assessed as induction of TNFalpha production at 1 uM incubated for 18 hrs; assay type: cell-based; details: filed as agonist
Method in brief: (§1)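 500,000 cells/well in 500 μL medium, treated 18 h at 37 °C, 5% CO2 against a 0.1% DMSO vehicle. Cell-free supernatants stored at -80 °C. Cytokines measured by cytometric bead array (human inflammatory cytokines) on a flow cytometer.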

[4] = biological target: Nucleotide-binding oligomerization domain-containing protein 2 (Homo sapiens) (UniProt Q9HC29); assay: Synergistic agonist activity at NOD2 in human PBMC assessed as induction of IL-6 production at 1 uM incubated for 18 hrs in presence of IFN-gamma; assay type: cell-based; details: filed as agonist
Method in brief: (§2)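 PBMCs (500,000/well) treated with agonist at 1 μM together with LPS (10 ng/mL) or IFN-γ (200 U/mL); vehicle 0.1% DMSO. Supernatants taken after 18 h at 37 °C, 5% CO2, stored at -80 °C, then assayed for cytokines by cytometric bead array on a flow cytometer.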

[5] = biological target: T1, Nucleotide-binding oligomerization domain-containing protein 2 (Mus musculus) (UniProt Q8K3Z0); assay: Agonist activity at mouse NOD2 expressed in RAW -Blue NOD2 reporter cells by colorimetry based SEAP assay; details: filed as agonist
T1 sequence (whole entry): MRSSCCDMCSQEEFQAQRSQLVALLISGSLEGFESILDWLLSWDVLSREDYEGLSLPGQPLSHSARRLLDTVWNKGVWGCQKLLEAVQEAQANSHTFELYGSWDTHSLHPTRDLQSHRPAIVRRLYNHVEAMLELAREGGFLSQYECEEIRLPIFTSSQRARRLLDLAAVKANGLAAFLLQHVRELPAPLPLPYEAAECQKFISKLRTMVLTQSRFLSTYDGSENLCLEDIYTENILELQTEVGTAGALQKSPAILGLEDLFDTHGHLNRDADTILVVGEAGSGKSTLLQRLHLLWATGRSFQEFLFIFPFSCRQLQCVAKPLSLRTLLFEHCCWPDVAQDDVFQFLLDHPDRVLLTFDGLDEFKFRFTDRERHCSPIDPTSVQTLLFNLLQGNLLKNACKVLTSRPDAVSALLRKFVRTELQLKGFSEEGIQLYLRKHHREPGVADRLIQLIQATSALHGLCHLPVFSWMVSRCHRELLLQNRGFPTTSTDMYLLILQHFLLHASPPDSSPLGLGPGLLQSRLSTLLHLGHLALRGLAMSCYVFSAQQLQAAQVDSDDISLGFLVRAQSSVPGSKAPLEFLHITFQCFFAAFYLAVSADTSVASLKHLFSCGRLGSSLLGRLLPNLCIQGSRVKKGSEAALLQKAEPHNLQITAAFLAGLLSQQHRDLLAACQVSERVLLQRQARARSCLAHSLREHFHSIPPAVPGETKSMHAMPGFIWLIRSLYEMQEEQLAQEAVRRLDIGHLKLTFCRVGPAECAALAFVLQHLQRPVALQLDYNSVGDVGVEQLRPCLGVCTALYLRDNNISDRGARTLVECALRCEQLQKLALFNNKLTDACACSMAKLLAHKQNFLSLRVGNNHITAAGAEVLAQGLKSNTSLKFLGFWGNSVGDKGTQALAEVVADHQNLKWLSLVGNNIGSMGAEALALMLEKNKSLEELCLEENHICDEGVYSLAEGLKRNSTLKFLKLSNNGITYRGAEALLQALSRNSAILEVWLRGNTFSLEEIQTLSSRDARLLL

[6] = biological target: Nucleotide-binding oligomerization domain-containing protein 2 (Homo sapiens) (UniProt Q9HC29); assay: Agonist activity at NOD2 in human PBMC assessed as induction of IL-8 production at 1 uM incubated for 18 hrs; assay type: cell-based; details: filed as agonist
Method in brief: as §1

[7] = biological target: Nucleotide-binding oligomerization domain-containing protein 2 (Homo sapiens) (UniProt Q9HC29); assay: Synergistic agonist activity at NOD2 in human PBMC assessed as induction of TNF-alpha production at 1 uM incubated for 18 hrs in presence of LPS; assay type: cell-based; details: filed as agonist
Method in brief: as §2

[8] = biological target: Nucleotide-binding oligomerization domain-containing protein 2 (Homo sapiens) (UniProt Q9HC29); assay: Agonist activity at NOD2 in human PBMC assessed as induction of IL-1beta production at 1 uM incubated for 18 hrs; assay type: cell-based; details: filed as agonist
Method in brief: as §1

[9] = biological target: Nucleotide-binding oligomerization domain-containing protein 2 (Homo sapiens) (UniProt Q9HC29); assay: Agonist activity at NOD2 in human PBMC assessed as induction of IL-6 production at 1 uM incubated for 18 hrs; assay type: cell-based; details: filed as agonist
Method in brief: as §1

[10] = biological target: Nucleotide-binding oligomerization domain-containing protein 2 (Homo sapiens) (UniProt Q9HC29); assay: Synergistic agonist activity at NOD2 in human PBMC assessed as induction of IL-1beta production at 1 uM incubated for 18 hrs in presence of IFN-gamma; assay type: cell-based; details: filed as agonist
Method in brief: as §2

[11] = biological target: Nucleotide-binding oligomerization domain-containing protein 2 (Homo sapiens) (UniProt Q9HC29); assay: Synergistic agonist activity at NOD2 in human PBMC assessed as induction of IL-1beta production at 1 uM incubated for 18 hrs in presence of LPS; assay type: cell-based; details: filed as agonist
Method in brief: as §2

[12] = biological target: Nucleotide-binding oligomerization domain-containing protein 2 (Homo sapiens) (UniProt Q9HC29); assay: Synergistic agonist activity at NOD2 in human PBMC assessed as induction of IL-6 production at 1 uM incubated for 18 hrs in presence of LPS; assay type: cell-based; details: filed as agonist
Method in brief: as §2

[13] = biological target: Nucleotide-binding oligomerization domain-containing protein 2 (Homo sapiens) (UniProt Q9HC29); assay: Synergistic agonist activity at NOD2 in human PBMC assessed as induction of TNFalpha production at 1 uM incubated for 18 hrs in presence of IFN-gamma; assay type: cell-based; details: filed as agonist
Method in brief: as §2

Measured: Activity

Nucleotide-binding oligomerization domain-containing protein 2 (Homo sapiens), sequence (Q9HC29 whole entry, the tested form may be a part): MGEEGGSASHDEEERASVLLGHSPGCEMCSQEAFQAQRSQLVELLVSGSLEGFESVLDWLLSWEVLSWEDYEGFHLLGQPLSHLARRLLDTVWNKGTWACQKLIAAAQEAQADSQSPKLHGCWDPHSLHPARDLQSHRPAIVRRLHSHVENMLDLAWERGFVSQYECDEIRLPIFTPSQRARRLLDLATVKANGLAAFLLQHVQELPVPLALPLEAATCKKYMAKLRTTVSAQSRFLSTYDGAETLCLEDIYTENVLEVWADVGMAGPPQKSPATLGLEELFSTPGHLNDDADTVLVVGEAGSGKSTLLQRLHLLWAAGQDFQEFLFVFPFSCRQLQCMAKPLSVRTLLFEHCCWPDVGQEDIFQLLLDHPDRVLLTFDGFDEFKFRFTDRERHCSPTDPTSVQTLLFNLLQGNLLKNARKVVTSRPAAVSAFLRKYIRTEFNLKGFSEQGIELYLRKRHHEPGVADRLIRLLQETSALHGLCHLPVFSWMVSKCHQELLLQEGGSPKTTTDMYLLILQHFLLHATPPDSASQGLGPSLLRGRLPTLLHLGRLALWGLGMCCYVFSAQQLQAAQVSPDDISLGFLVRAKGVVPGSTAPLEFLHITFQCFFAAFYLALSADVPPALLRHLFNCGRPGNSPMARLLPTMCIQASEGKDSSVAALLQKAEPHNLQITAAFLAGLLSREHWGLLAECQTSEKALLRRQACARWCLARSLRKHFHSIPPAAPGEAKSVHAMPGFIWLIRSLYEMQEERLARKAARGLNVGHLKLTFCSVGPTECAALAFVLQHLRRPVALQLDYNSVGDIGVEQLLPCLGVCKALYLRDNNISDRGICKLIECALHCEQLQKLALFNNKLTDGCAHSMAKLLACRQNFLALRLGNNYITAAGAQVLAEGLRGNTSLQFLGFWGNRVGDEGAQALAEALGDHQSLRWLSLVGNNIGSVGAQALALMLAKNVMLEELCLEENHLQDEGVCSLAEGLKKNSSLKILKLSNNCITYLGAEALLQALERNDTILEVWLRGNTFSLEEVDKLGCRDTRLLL

COc1cc(/C=C/C(=O)NCC(=O)N[C@H](C(=O)N[C@H](CCC(=O)OC2CCCC2)C(=O)OC2CCCC2)C(C)C)ccc1O
active: [1] | [2]

CCOC(=O)CC[C@@H](NC(=O)[C@@H](NC(=O)CNC(=O)/C=C/c1ccc(OC(=O)CC23CC4CC(CC(C4)C2)C3)c(OC)c1)C(C)C)C(=O)OCC
active: all assays above

CC(=O)N[C@@H]1[C@@H](O[C@H](C)C(=O)N[C@@H](C)C(=O)N[C@H](CCC(=O)O)C(N)=O)[C@@H](O)[C@@H](CO)O[C@H]1O
active: [3] | [6] | [8] | [9]

— ChEMBL document CHEMBL5120973, “Discovery of Desmuramylpeptide NOD2 Agonists with Single-Digit Nanomolar Potency” (ACS Med Chem Lett, 2022)
